Measurements published in ChEMBL document CHEMBL1156065, “Structure-activity relationship study on alpha1 adrenergic receptor antagonists from beer” (Bioorg Med Chem Lett, 2009).

Assays:
[1] = target: T1, Alpha-1A adrenergic receptor (Rattus norvegicus, UniProt P43140); experiment: Antagonist activity at rat alpha1A adrenoceptor assessed as inhibition of phenylephrine-induced contraction of caudal artery; format: functional, tissue-based
T1 sequence (P43140 whole entry): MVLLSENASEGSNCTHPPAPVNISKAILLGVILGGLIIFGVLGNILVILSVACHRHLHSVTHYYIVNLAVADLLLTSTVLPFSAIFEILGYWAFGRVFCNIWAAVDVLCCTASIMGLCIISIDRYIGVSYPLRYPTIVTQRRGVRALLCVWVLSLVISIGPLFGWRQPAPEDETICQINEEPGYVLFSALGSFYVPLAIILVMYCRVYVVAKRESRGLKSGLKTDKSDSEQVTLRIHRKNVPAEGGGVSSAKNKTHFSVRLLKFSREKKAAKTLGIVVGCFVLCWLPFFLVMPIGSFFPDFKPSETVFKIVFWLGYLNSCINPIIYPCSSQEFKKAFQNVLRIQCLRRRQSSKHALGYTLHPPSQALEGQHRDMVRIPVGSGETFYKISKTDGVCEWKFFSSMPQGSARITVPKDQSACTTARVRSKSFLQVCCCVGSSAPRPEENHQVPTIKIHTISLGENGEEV
How it was run: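 Isometric tension at 1 g resting load, equilibrated 30 to 60 min with repeated washes. Contraction induced by submaximal phenylephrine. After the response stabilized, test sample was added at increasing concentrations, up to 15 min per concentration or until the response was stable.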

[2] = target: T1, Alpha-1A adrenergic receptor; experiment: Displacement of [3H]prazosin from rat salivary gland alpha1A adrenoceptor
How it was run: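 Rat salivary gland homogenate incubated with test samples and 0.06 nM [3H]-prazosin at 22 °C for 60 min. Stopped by vacuum filtration through glass-fiber filters, washed with 50 mM Tris–HCl, counted by liquid scintillation. Nonspecific binding defined with phentolamine and subtracted from total binding. IC50 taken as the concentration inhibiting specific binding by 50%.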

IC50 [1] | IC50 [2] | Structure (SMILES)
9.72 µM | 0.56 µM | COC(=O)[C@@H]1c2cc(/C=C/C(=O)NCCCCNC(=N)N)ccc2O[C@H]1c1ccc(O)cc1
> 100 µM | 57.6 µM | N=C(N)NCCCCNC(=O)/C=C/c1ccc(O)cc1
17.7 µM | 2.44 µM | N=C(N)NCCCCNC(=O)/C=C/c1ccc2c(c1)[C@@H](C(=O)NCCCCNC(=N)N)[C@@H](c1ccc(O)cc1)O2
> 100 µM | > 100 µM | N=C(N)NCCCCNC(=O)[C@H]1c2cc(/C=C/C(=O)O)ccc2O[C@@H]1c1ccc(O)cc1
> 100 µM | > 100 µM | N=C(N)NCCCCNC(=O)[C@@H]1c2cc(/C=C/C(=O)O)ccc2O[C@H]1c1ccc(O)cc1
4.9 µM | 0.42 µM | N=C(N)NCCCCNC(=O)/C=C/c1ccc2c(c1)[C@H](C(=O)NCCCCNC(=N)N)[C@H](c1ccc(O)cc1)O2 [APERIDINE]
14.3 µM | 0.29 µM | N=C(N)NCCCCNC(=O)/C=C/c1ccc2c(c1)[C@@H](C(=O)NCCCCNC(=N)N)[C@H](c1ccc(O)cc1)O2
19.3 µM | 0.31 µM | N=C(N)NCCCCNC(=O)/C=C/c1ccc2c(c1)[C@H](C(=O)NCCCCNC(=N)N)[C@@H](c1ccc(O)cc1)O2 [HORDATINE A]
42.2 µM | 2.16 µM | COC(=O)[C@H]1c2cc(/C=C/C(=O)NCCCCNC(=N)N)ccc2O[C@@H]1c1ccc(O)cc1
